Each block holds one molecule with its values, some of them ahead of it.
What was measured:
Rattus norvegicus [1] = species: Rattus norvegicus; assay: Compound was tested for the inhibition of cholesterol biosynthesis from [14C]- acetate in freshly isolated rat hepatocytes; inactive at 200 uM; type: functional; details: hepatocyte
Squalene synthase [2] = target: T1, Squalene synthase (Rattus norvegicus, UniProt Q02769); assay: Inhibitory activity against microsomal squalene synthase
T1 sequence (Q02769 whole entry): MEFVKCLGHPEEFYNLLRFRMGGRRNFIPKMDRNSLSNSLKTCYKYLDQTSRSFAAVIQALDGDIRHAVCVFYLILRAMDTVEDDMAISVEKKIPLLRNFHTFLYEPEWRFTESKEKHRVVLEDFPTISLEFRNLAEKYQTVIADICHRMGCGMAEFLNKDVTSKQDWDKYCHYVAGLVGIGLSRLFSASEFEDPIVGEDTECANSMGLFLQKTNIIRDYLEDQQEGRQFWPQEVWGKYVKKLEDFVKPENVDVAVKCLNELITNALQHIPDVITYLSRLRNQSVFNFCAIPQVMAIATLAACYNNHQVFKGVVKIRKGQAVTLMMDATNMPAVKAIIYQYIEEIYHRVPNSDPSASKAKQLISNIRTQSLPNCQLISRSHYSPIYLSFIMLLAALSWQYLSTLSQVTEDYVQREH

Homo sapiens [3] = species: Homo sapiens; assay: Compound was tested for the inhibition of cholesterol biosynthesis from [14C]- acetate in freshly isolated from human skin fibroblasts; inactive at 100 uM; type: functional, organism-based
Squalene synthase [4] = target: T1, Squalene synthase; assay: Inhibitory activity against liver microsomal Squalene synthase; details: read-out: I50
Rattus norvegicus [5] = species: Rattus norvegicus; assay: Compound was tested for the inhibition of cholesterol biosynthesis from [14C]- acetate in freshly isolated rat hepatocytes; type: functional; details: Hepatocyte, read-out: I50
Homo sapiens [6] = species: Homo sapiens; assay: Compound was tested for the inhibition of cholesterol biosynthesis from [14C]- acetate in freshly isolated from human skin fibroblasts; inactive at 300 uM; type: functional, organism-based
Homo sapiens [7] = species: Homo sapiens; assay: Compound was tested for the inhibition of cholesterol biosynthesis from [14C]- acetate in freshly isolated from human skin fibroblasts; type: functional, organism-based; details: read-out: I50
Homo sapiens [8] = species: Homo sapiens; assay: Compound was tested for the inhibition of cholesterol biosynthesis from [14C]- acetate in freshly isolated from human skin fibroblasts; inactive at 30 uM; type: functional
Homo sapiens [9] = species: Homo sapiens; assay: Compound was tested for the inhibition of cholesterol biosynthesis from [14C]- acetate in freshly isolated from human skin fibroblasts; inactive at 15 uM; type: functional, organism-based
[10] = compound: CC(C)=CCC/C(C)=C/CC/C(C)=C/COP(=O)(O)OP(=O)(O)O; assay: Competitive inhibitory activity against microsomal Squalene synthase
How it was run: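 Rat microsomal enzyme; inhibitor at 0, 2.5, 10 and 30 μM against FPP varied from 5 to 50 μM, with NADPH held saturating at 0.9 mM. Inhibition type and Ki were taken from double-reciprocal (Lineweaver-Burk) plots of the kinetic data.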

Ki (Squalene synthase [2]): 10 µM
Molecule: CC(C)=CCC/C(C)=C/CC/C(C)=C/CCP(=O)(O)CP(=O)(O)O
I50 (Rattus norvegicus [1]): Inactive
I50 (Homo sapiens [3]): Inactive

IC50 (Squalene synthase [4]): 31.8 µM
Molecule: CC(C)=CCC/C(C)=C/CC/C(C)=C/CCCP(=O)([O-])C(=O)[O-].[Na+].[Na+]
IC50 (Rattus norvegicus [5]): 30 µM
I50 (Homo sapiens [6]): Inactive

IC50 (Squalene synthase [4]): 41.6 µM
Molecule: CC(C)=CCC/C(C)=C/CC/C(C)=C/CCCOP(=O)(O)C(=O)O

Molecule: CC(C)=CCC/C(C)=C/CC/C(C)=C/CCC[PH](=O)O
IC50 (Squalene synthase [4]): 197 µM

Molecule: CC(C)=CCC/C(C)=C/CC/C(C)=C/CCP(=O)([O-])CC(=O)[O-].[K+].[K+]
IC50 (Rattus norvegicus [5]): 71 µM
I50 (Homo sapiens [3]): Inactive

IC50 (Squalene synthase [4]): 86 µM
Molecule: CC(C)=CCC/C(C)=C/CC/C(C)=C/COP(=O)(O)CC(=O)O
IC50 (Rattus norvegicus [5]): 273 µM

IC50 (Squalene synthase [4]): 106 µM
Molecule: CCOC(=O)P(=O)(O)OCC/C=C(\C)CC/C=C(\C)CCC=C(C)C
IC50 (Homo sapiens [7]): 12 µM
IC50 (Rattus norvegicus [5]): 9 µM

IC50 (Squalene synthase [4]): 112 µM
Molecule: CCOC(=O)P(=O)(O)CCC/C=C(\C)CC/C=C(\C)CCC=C(C)C
IC50 (Homo sapiens [7]): 2.2 µM
IC50 (Rattus norvegicus [5]): 24 µM

IC50 (Squalene synthase [4]): 100 µM
Molecule: CC(C)=CCC/C(C)=C/CC/C(C)=C/CCP(=O)([O-])C(=O)[O-].[Na+].[Na+]
I50 (Homo sapiens [8]): Inactive
IC50 (Rattus norvegicus [5]): 5.7 µM

IC50 (Squalene synthase [4]): 8.7 µM
Molecule: CC(C)=CCC/C(C)=C/CC/C(C)=C/CCOP(=O)([O-])C(=O)[O-].[Na+].[Na+]
IC50 (Rattus norvegicus [5]): 6 µM
I50 (Homo sapiens [9]): Inactive

B1: Squalene synthase (Rattus norvegicus), Q02769 (protein)
chain: T1 sequence (Q02769 whole entry)
Km [10]: 12.7 µM

Source: ChEMBL document CHEMBL1125928, “Isoprenyl phosphinylformates: new inhibitors of squalene synthetase” (J Med Chem, 1991)
